Assay results taken from ChEMBL document CHEMBL4837227, “Discovery and development of 2-aminobenzimidazoles as potent antimalarials” (Eur J Med Chem, 2021).
Converted amounts (≈) assume the structure as drawn. Values belong to the compound of their own block, whether it stands above or below them. The source made the active and inactive calls. No cut-off for these calls is given here.

Columns and labels:
Plasmodium falciparum [1] = assay: Antimalarial activity against Plasmodium falciparum 3D7 assessed as reduction in parasite growth measured after 72 hrs by Monash assay based fluorescence analysis; assay type: functional, organism-based; conditions: 3D7, 72 h
Method in brief: (§1)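 Asynchronous P. falciparum cultures were grown continuously in complete RPMI with 25 mM HEPES, 0.5% Albumax II, 0.37 mM hypoxanthine and 2.0 g/l bicarbonate. They were exposed to serially diluted compound for 72 h. Controls were DMSO (0.01%) and a reference positive control. Fluorescence was read after 2 h in the dark at room temperature. IC50 is mean SEM from technical duplicate or triplicate, at least three biological replicates.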

[2] = system: Plasmodium falciparum 3D7; assay: (§2) Binding affinity to Plasmodium falciparum 3D7 AMA1 (104 to 438 residues) expressed in Escherichia coli BL21(DE3) by surface plasmon resonance assay
Plasmodium falciparum [3] = assay: Antimalarial activity against synchronous ring stage of Plasmodium falciparum 3D7 assessed as parasite growth inhibition incubated for 72 hrs by Griffith assay based fluorescence analysis; assay type: functional, organism-based; conditions: 3D7, 72 h
Method in brief: (§3)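 22-point dose-response, 3 per log, final 40 µM top, 0.4% DMSO. 72 h at 37 °C under 90% N2/5% CO2/5% O2. DAPI stain, confocal imaging. IC50 from 4-parameter fit normalised to in-plate puromycin and DMSO controls.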

[4] = Selectivity index, ratio of IC50 for antimalarial activity against Plasmodium falciparum Dd2 to IC50 of antimalarial activity against Plasmodium falciparum 3D7; assay type: functional
Plasmodium falciparum [5] = assay: Antimalarial activity against synchronous ring stage of Plasmodium falciparum Dd2 assessed as parasite growth inhibition incubated for 72 hrs by Griffith assay based fluorescence analysis; assay type: functional, organism-based; conditions: Dd2, 72 h; method in brief: as §3
[6] = Metabolic stability in mouse liver microsomes assessed as intrinsic clearance at 1 uM measured per mg protein for 60 mins in presence of NADPH regenerating system by LC-MS analysis; assay type: ADME, Microsome; conditions: read-out: CLH
Method in brief: (§4)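 Compound was incubated at 37 °C with liver microsomes at 0.4 mg/mL protein. The reaction was started with an NADPH-regenerating system and quenched at time points over 60 min with acetonitrile containing diazepam as internal standard. No-NADPH controls were quenched at 2, 30 and 60 min.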

[7] = Metabolic stability in human liver microsomes assessed as intrinsic clearance at 1 uM measured per mg protein after 60 mins in presence of NADPH regenerating system by LC-MS analysis; assay type: ADME, Microsome; conditions: read-out: CLH; method in brief: as §4
Plasmodium falciparum [8] = assay: Antimalarial activity against artemisinin-resistant Plasmodium falciparum Cam3.II^C580Y expressing K13 mutant assessed as reduction in parasite growth measured after 72 hrs by Monash assay based fluorescence analysis; assay type: functional, organism-based
Method in brief: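 Asynchronous culture, 72 h compound exposure. Compounds prepared at […] (twice the top concentration) in complete RPMI (25 mM HEPES, 0.5% Albumax II, 0.37 mM hypoxanthine, sodium bicarbonate), then serially diluted. Fluorescence read after 2 h room-temperature dark incubation. Negative control 0.01% DMSO. IC50 as mean SEM, n ≥ 3 biological replicates, each in technical duplicate or triplicate.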

[9] = Selectivity index, ratio of IC50 for cytotoxicity against human HEK293 cells to antiplasmodial activity against Plasmodium falciparum 3D7; assay type: toxicity, cell-based; conditions: read-out: Ratio IC50
[10] = Metabolic stability in mouse liver microsomes assessed as half-life at 1 uM measured for 60 mins in presence of NADPH regenerating system by LC-MS analysis; assay type: ADME, Microsome; method in brief: as §4
[11] = Kinetic solubility of the compound at pH 6.5 measured after 30 mins by nephelometry; conditions: buffer, read-out: Kinetic_solubility
Plasmodium falciparum [12] = assay: Antimalarial activity against artemisinin-sensitive Plasmodium falciparum Cam3.II^rev expressing wild type K13 assessed as reduction in parasite growth measured after 72 hrs by Monash assay based fluorescence analysis; assay type: functional, organism-based; method in brief: as §1
HEK293 = assay: Cytotoxicity against human HEK293 cells assessed as reduction in cell viability at 50 uM measured after 24 hrs by MTT assay; conditions: hek293, 24 h
[13] = Metabolic stability in human liver microsomes assessed as half-life at 1 uM measured for 60 mins in presence of NADPH regenerating system by LC-MS analysis; assay type: ADME, Microsome; method in brief: as §4
[14] = Kinetic solubility of the compound at pH 2 measured after 30 mins by nephelometry; assay type: physicochemical; conditions: buffer, read-out: Kinetic_solubility
Method in brief: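 Compound in DMSO was spiked into 0.01 M HCl (pH ~2.0) at a final DMSO of 1%. After 30 min, nephelometry gave a solubility range.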

Plasmodium falciparum [15] = assay: Antiplasmodial activity against PfATP4 inhibitor SJ557733-resistant Plasmodium falciparum Dd2 assessed as reduction in parasite growth incubated for 72 hrs by Griffith assay based fluorescence analysis; assay type: functional, organism-based; conditions: Dd2, 72 h; method in brief: as §3
Plasmodium falciparum [16] = assay: Selectivity index, ratio of IC50 for antimalarial activity against PfATP4 inhibitor SJ557733-resistant Plasmodium falciparum Dd2 to IC50 of antimalarial activity against Plasmodium falciparum Dd2; assay type: functional
[17] = as §2

SMILES: Nc1nc2ccccc2n1-c1cnccc1O
IC50 (Plasmodium falciparum [1]): > 0.5 µM

SMILES: Nc1ccccc1-n1c(S)nc2ccccc21
IC50 (Plasmodium falciparum [1]): > 0.5 µM

Activity [2]: inactive
SMILES: COc1ccccc1-n1c(N)nc2ccccc21
IC50 (Plasmodium falciparum [1]): > 0.5 µM

SMILES: Nc1nc2ccccc2n1-c1ncccc1O
IC50 (Plasmodium falciparum [1]): > 0.5 µM

SMILES: Nc1nc2ccccc2n1-c1cc(F)ccc1O
IC50 (Plasmodium falciparum [1]): 0.09 µM

SMILES: Nc1nc2ccccc2n1-c1cccc(F)c1O
IC50 (Plasmodium falciparum [1]): > 0.5 µM

SMILES: Nc1nc2ccccc2n1[C@H]1CCCC[C@@H]1O
IC50 (Plasmodium falciparum [1]): > 0.5 µM

SMILES: CCc1nc(N)nc(N)c1-c1ccc(Cl)cc1 [PYRIMETHAMINE]
IC50 (Plasmodium falciparum [3]): 0.0047 µM
Ratio IC50 [4]: > 8000
IC50 (Plasmodium falciparum [5]): > 40 µM

SMILES: Cc1ccc(O)c(-n2c(N)nc3ccccc32)c1
IC50 (Plasmodium falciparum [1]): 0.056 µM

SMILES: Cc1cc(O)c(-n2c(N)nc3ccccc32)cc1C
microsomal CLint at 1 µM [6]: 76 µL/min/mg
microsomal CLint at 1 µM [7]: 13 µL/min/mg
IC50 (Plasmodium falciparum [8]): 0.063 µM
selectivity ratio [9]: > 1000
half-life at 1 µM [10]: 0.383 h
solubility kinetic at 0.5 h [11]: 0.0125 mg/mL (≈ 49.3 µM)
IC50 (Plasmodium falciparum [12]): 0.047 µM
Activity (HEK293): Non-Toxic
half-life at 1 µM [13]: 2.15 h
IC50 (Plasmodium falciparum [1]): 0.0064 µM
solubility kinetic at 0.5 h [14]: > 0.1 mg/mL

SMILES: C[C@H]1[C@@H](O)O[C@@H]2O[C@@]3(C)CC[C@H]4[C@H](C)CC[C@@H]1[C@@]24OO3 [ARTENIMOL]
IC50 (Plasmodium falciparum [3]): 0.0004 µM
Ratio IC50 [4]: 1.3
IC50 (Plasmodium falciparum [5]): 0.0006 µM
IC50 (Plasmodium falciparum [1]): 0.002 µM

SMILES: CCNc1nc2ccccc2n1-c1ccccc1O
IC50 (Plasmodium falciparum [1]): > 0.5 µM

SMILES: Oc1ccccc1-n1c(NC2CCCCC2)nc2ccccc21
IC50 (Plasmodium falciparum [1]): 0.333 µM

SMILES: Nc1nc2ccccc2n1-c1cccnc1O
IC50 (Plasmodium falciparum [1]): > 0.5 µM

SMILES: Nc1nc2ccccc2n1-c1cccc2cc[nH]c12
IC50 (Plasmodium falciparum [1]): > 0.5 µM

Activity [2]: inactive
SMILES: Nc1ccc(-n2c(N)nc3ccccc32)cc1
IC50 (Plasmodium falciparum [1]): > 0.5 µM

SMILES: Nc1nc2ccccc2n1-c1cccc2ccoc12
IC50 (Plasmodium falciparum [1]): > 0.5 µM

SMILES: Nc1nc2ccccc2n1-c1c(O)cccc1F
IC50 (Plasmodium falciparum [1]): 0.321 µM

SMILES: Nc1nc2ccccc2n1-c1ccc(F)cc1O
IC50 (Plasmodium falciparum [1]): 0.188 µM

SMILES: Nc1ncccc1-c1ccccc1O
IC50 (Plasmodium falciparum [1]): > 0.5 µM

Activity [2]: inactive
SMILES: COc1ccc(-n2c(N)nc3ccccc32)cc1
IC50 (Plasmodium falciparum [1]): > 0.5 µM

SMILES: Nc1ccccc1-n1c(O)nc2ccccc21
IC50 (Plasmodium falciparum [1]): > 0.5 µM

SMILES: COc1cccc(O)c1-n1c(N)nc2ccccc21
IC50 (Plasmodium falciparum [1]): 0.183 µM

SMILES: COc1ccc(O)c(-n2c(N)nc3ccccc32)c1
IC50 (Plasmodium falciparum [1]): > 0.5 µM

SMILES: COc1ccc2nc3cc(Cl)ccc3c(Nc3cc(CN4CCCC4)c(O)c(CN4CCCC4)c3)c2n1 [PYRONARIDINE]
IC50 (Plasmodium falciparum [3]): 0.0074 µM
Ratio IC50 [4]: 1.1
IC50 (Plasmodium falciparum [5]): 0.0083 µM

Activity [2]: inactive
SMILES: Nc1nc2ccccc2n1-c1cccc(O)c1
IC50 (Plasmodium falciparum [1]): > 0.5 µM

SMILES: CC(C)Nc1nc2ccccc2n1-c1ccccc1O
IC50 (Plasmodium falciparum [1]): > 0.5 µM

SMILES: Nc1nc2ccccc2n1-c1ccc2ccccc2c1O
IC50 (Plasmodium falciparum [8]): 0.114 µM
selectivity ratio [9]: > 1000
IC50 (Plasmodium falciparum [12]): 0.105 µM
Activity (HEK293): Non-Toxic
IC50 (Plasmodium falciparum [1]): 0.038 µM

SMILES: Nc1nc2ccccc2n1-c1ccccc1O
microsomal CLint at 1 µM [6]: 22 µL/min/mg
microsomal CLint at 1 µM [7]: < 7 µL/min/mg
IC50 (Plasmodium falciparum [8]): 0.264 µM
Activity [2]: inactive
selectivity ratio [9]: > 1000
half-life at 1 µM [10]: 1.3 h
solubility kinetic at 0.5 h [11]: > 0.1 mg/mL
IC50 (Plasmodium falciparum [15]): 0.046 µM
Ratio IC50 (Plasmodium falciparum [16]): 0.5
IC50 (Plasmodium falciparum [12]): 0.35 µM
IC50 (Plasmodium falciparum [3]): 0.0222 µM
Ratio IC50 [4]: 4.4
IC50 (Plasmodium falciparum [5]): 0.0973 µM
Activity (HEK293): Non-Toxic
half-life at 1 µM [13]: > 4.25 h
IC50 (Plasmodium falciparum [1]): 0.077 µM
solubility kinetic at 0.5 h [14]: > 0.1 mg/mL

SMILES: Nc1nn(-c2ccccc2O)c2ccccc12
IC50 (Plasmodium falciparum [1]): > 0.5 µM

SMILES: Nc1nc2ccccc2n1-c1cccc(Cl)c1O
IC50 (Plasmodium falciparum [1]): > 0.5 µM

SMILES: Nc1cc(N)cc(-c2nc3ccccc3[nH]2)c1
Kd [17]: 100 µM
